Results reported in PubChem BioAssay AID504382 (The Scripps Research Institute Molecular Screening Center, 2011).
Hit rate of the full screen: of about 2,500 compounds, about 460 (18%) were called active.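 The calls were made as follows: active = mean activation above a cutoff of low control average plus 3 SD from the earlier screen (cut at about 12% in these data); inactive = the rest.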 Not all results are given here.

Experiment: compound fluorescence interference without thin filaments, confirmation, artefact control for cardiac RTF calcium sensitizer project, biochemical (AID 504382)
Details: IANBD fluorescence interference counterscreen, buffer, EC20 Ca2+; at 7.2 µM; stronger effect = higher value; scaled: EC20 calcium 0, EC100 calcium 100
Summary of the method: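 Medium: MOPS/KCl/MgCl2/EGTA/NTA/DTT buffer, pH 7.2 | Reagent: EC20 calcium, 0.472 mM | Compound dosing: 7.2 µM single dose | Times: 15 min compound exposure at 25 °C | Signal: Fluorescence, 480/540 nm | Measure: Interference relative to controls | Repeats: Triplicate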

| SMILES | fluorescence artifact activation |
| --- | --- |
| Cc1ccc(-n2c(C)n[nH]c2=S)cc1 | 1.66% (inactive) |
| Oc1ccc2nnc3c(Br)cnn3c2c1 | 0.07% (inactive) |
| CCCNC(=O)Cn1c(=O)/c(=C\c2ccc(-c3ccc([N+](=O)[O-])cc3)o2)s/c1=C\C(=O)C(C)(C)C | 8.2% (inactive) |
| COC(=O)CCN(C(=O)c1ccc([N+](=O)[O-])cc1)c1ccccn1 | 4.76% (inactive) |
| Cc1cc(C)n2nc3nc4c(cc3c2n1)CCCC4 | 28.7% (active) |
| O=C(NC1CCCCC1)c1cccc2c1C(=O)c1ccc(N3CCC(Cc4ccccc4)CC3)cc1S2(=O)=O | 0.54% (inactive) |
| NC(=O)NC(=O)COC(=O)c1cccc(NS(=O)(=O)/C=C/c2ccccc2)c1 | 6.11% (inactive) |
| Fc1ccc(CN2CCCN(C(=S)Nc3ccc(F)cc3)CC2)cc1 | 17.4% (active) |
| N#CC1=C(N)OC2=C(CC/C2=C\c2ccccc2Cl)C1c1ccccc1Cl (stereo unspecified) | 125% (active) |
| CSc1ccc(C2NC(=O)c3c(sc4c3CCN(C)C4)N2)cc1 (stereo unspecified) | 4.52% (inactive) |
| O=C1CCN2C=Nc3cccc4ccc1c2c34 | -0.03% (inactive) |
| COc1ccccc1NS(=O)(=O)c1ccccc1C#N | -0.04% (inactive) |
| CCN(CC)c1ccc2cc(-c3nc4ccccc4n3C)c(=O)oc2c1 | 0.12% (inactive) |
| CCN(CC)c1ccc(/C=C2\C(=N)N3N=C(CC(=O)N4CCOCC4)SC3=NC2=O)cc1 | 0.25% (inactive) |
| CCN1/C(=C\c2ccc3ccccc3[n+]2CC)Sc2cc(C)ccc21 | 20.2% (active) |
| COc1ccc(-c2nnc(SCC(=O)c3ccc[nH]3)n2-c2ccccc2)cc1 | 0.12% (inactive) |
| Cc1ccc(S(=O)(=O)N2CCOCC2)cc1NC(=O)CSc1nccn1C | 0.07% (inactive) |
| CC(=O)c1nnn(-c2cccc(C#N)c2)c1C | 0.2% (inactive) |
| O=C(O)c1cccc([N+](=O)[O-])c1C(=O)Nc1cccc2ccccc12 | 1.51% (inactive) |
| COc1cc2c(cc1OC)CN(Cc1cc(=O)oc3cc(C)c(C)cc13)CC2 | -0.02% (inactive) |
| CCOC(=O)c1c(NCC(C)C)c2ccccc2[nH]c1=O | 39.3% (active) |
| CC(=O)n1cc(CO)c2ccccc21 | 95.5% (active) |
| Cc1nn(C)c(NC(=O)c2ccccc2Cl)c1Cl | 18.7% (active) |

| SMILES | fluorescence artifact activation |
| --- | --- |
| COc1ccc(/C=c2\s/c(=C/C(=O)c3ccc(C)cc3)[nH]c2=O)cc1OC | 0.04% (inactive) |
| Cc1cc2cc(C=C(C#N)C#N)c(Cl)nc2cc1C | -0.03% (inactive) |
| COc1ccc(/C=C/C=C2\N=C(SC)SC2=O)cc1 | -0.02% (inactive) |
| Nc1ccc(S(N)(=O)=O)cc1N | 196% (active) |
| Oc1[nH]c2ccc(Br)cc2c1N=Nc1ccc(F)cc1 | 5.56% (inactive) |
| CCCCn1c(=O)[nH]c2nc3cc(N)ccc3nc2c1=O | 0.06% (inactive) |
| COc1ccccc1C(=O)Oc1ccc2c(c1)O/C(=C\c1ccncc1)C2=O | 8.13% (inactive) |
| CC(=O)c1cccc(-n2c(CCC(=O)O)ccc2-c2ccccc2)c1 | 0.06% (inactive) |
| CC(C)(C)c1ccc(C(=O)Nc2cccc3ncccc23)cc1 | 0.15% (inactive) |
| Cc1nnc(-c2ccccc2)c(=O)n1/N=C/c1c(O)ccc2ccccc12 | 0.11% (inactive) |
| CC1C/C(=C/c2cccn2C)C(=O)/C(=C/c2cccn2C)C1 (stereo unspecified) | 0.08% (inactive) |
| Cc1cccc(C)c1NC(=O)CNC(=O)Cc1ccc(Br)cc1 | 0.05% (inactive) |
| COc1ccc(/C=C2\SC(=S)N(CCCC(=O)Nc3ccccc3C(=O)O)C2=O)cc1OC | 5.03% (inactive) |
| COc1cc(/C=C(\C#N)c2nc3ccccc3[nH]2)cc(OC)c1O | 6.16% (inactive) |
| N#Cc1c(NCCCO)nc(-c2ccccc2)c2c1CCCC2 | 4.04% (inactive) |
| C=CCNC(=S)NNC(=O)c1ccc(OCC(C)C)cc1 | 0.28% (inactive) |
| CCC(=O)N1CCN(c2nc(C)nc3sc(C)c(C)c23)CC1 | 0.08% (inactive) |
| O=C1/C(=C\c2cc(Cl)c(O)c(Cl)c2)SC(=S)N1Cc1ccccc1 | -0.11% (inactive) |
| CCOc1ccccc1C1C(C#N)=C(N)SC(N)=C1C#N | 0.08% (inactive) |
| O=c1oc2ccccc2cc1-c1nc(-c2cccs2)cs1 | -0.04% (inactive) |
| Cc1ccc(C)c(C(=O)CSc2n[nH]c(C(C)C)n2)c1 | 18.7% (active) |
| COC(=O)c1c(=O)n(O)c2ccc(OC)cc2[n+]1[O-] | 0.04% (inactive) |
| CN(C)c1ccc(/C=N/N(CCO)C2=NS(=O)(=O)c3ccccc32)cc1 | 0.26% (inactive) |

| SMILES | fluorescence artifact activation |
| --- | --- |
| O=c1oc2c(CN3CCCCC3)c(O)ccc2cc1-c1nc2ccccc2[nH]1 | 60.5% (active) |
| CC(=O)Oc1ccc(N2C(=O)C3C(C2=O)C(C(=O)c2ccc(Cl)cc2)N2CCCC32)cc1 (stereo unspecified) | 12.2% (active) |
| O=C(O)c1cccc2c1C(=O)c1ccc(N3CCCC3)cc1S2(=O)=O | -0.07% (inactive) |
| COC1=C/C(=C/c2c(N)n3c(nc2=O)sc2cc(S(C)(=O)=O)ccc23)C=CC1=O | 0.11% (inactive) |
| Cc1[nH]nc2c1C(c1cc(Br)cs1)C(C#N)=C(N)O2 (stereo unspecified) | 0.04% (inactive) |
| N#C/C(=C/c1ccc(N2CCOCC2)o1)C(=O)N1CCOCC1 | 0.41% (inactive) |
| CCN(CC)c1nc2ccccc2nc1C(C#N)C(=O)NCCc1ccccc1 (stereo unspecified) | 164% (active) |
| COc1ccc2cc(CN(CC3CCCO3)C(=S)NCc3ccco3)c(=O)[nH]c2c1 (stereo unspecified) | 0.1% (inactive) |
| CCCn1c(CN2CCN(C(=O)OCC)CC2)nc2cc(NC(=O)CC)ccc21 | 0.01% (inactive) |
| O=C(NCC1CCCO1)c1ccc2c(c1)C(=O)N(c1cccc([N+](=O)[O-])c1)C2=O (stereo unspecified) | 14% (active) |
| CCN(CC)c1ccc2cc(-c3nnc(-c4ccncc4)o3)c(=O)oc2c1 | 1.48% (inactive) |
| CCOC(=O)N1CCN(C(=S)Nc2ccccc2C)CC1 | 7.89% (inactive) |
| Cc1ccc(Cn2c(Sc3nnc(C)s3)nc3c2c(=O)[nH]c(=O)n3C)cc1 | 42.6% (active) |
| Cc1cc(C)n(-c2ccc([N+](=O)[O-])cc2-c2nn[nH]n2)n1 | 2.39% (inactive) |
| COc1ccc(C2(CNC(C)=O)CCCC2)cc1OC | 0.1% (inactive) |
| COC(=O)C(=N/Nc1ccccc1C(=O)OC)/C(C)=N/O | 6.02% (inactive) |
| Cn1ncc(Cl)c1C(=O)Nc1cccc(Cl)c1 | 0.09% (inactive) |
| COc1ccc(N=Cc2sc(O)c3ccccc23)cc1 | 27.5% (active) |
| C(=Cc1c[nH]c2ccccc12)c1nccc2ccccc12 | 1.55% (inactive) |
| COc1cc2c3nnc(-c4ccc(F)cc4)c-3cn(Cc3ccc(C)cc3)c2cc1OC | 0.37% (inactive) |
| Cc1ccc(/C=C2/SC(=O)NC2=S)o1 | 6.76% (inactive) |
| Cn1c(-c2ccc(C=O)s2)nc2c3ccccc3c3ccccc3c21 | 5.75% (inactive) |
| CN1CC[C@@H]2C(=O)N3CCc4ccc(Br)cc4[C@@H]3C[C@@H]21 | 0.24% (inactive) |

| SMILES | fluorescence artifact activation |
| --- | --- |
| CCOC(=O)c1cn(-c2ccc(F)c(F)c2F)c2c(F)c(F)c(F)cc2c1=O | 0.24% (inactive) |
| O=C(Cc1ccccc1Cl)Nc1cccnc1 | 1.8% (inactive) |
| O=C1CC(c2cccc(Oc3ccccc3)c2)NC(=O)N1 (stereo unspecified) | 0.02% (inactive) |
| Cc1cc(NS(C)(=O)=O)c(=O)n(Cc2cccc(F)c2)c1 | 0.35% (inactive) |
| Cc1cc(/C=C2\SC(=S)N(Cc3ccco3)C2=O)c(C)n1-c1cccnc1 | 10.8% (inactive) |
| CC(Sc1nnc(NCc2ccccc2)s1)C(=O)Nc1ccc2c(c1)C(=O)c1ccccc1C2=O (stereo unspecified) | 49% (active) |
| CN(C)c1ccc(/C=C(\C#N)C(=O)Nc2nc3c(s2)CCN(Cc2ccccc2)C3)cc1 | 0.06% (inactive) |
| CN(C)CCN(C)Cc1c2ccccc2c(CN(C)CCN(C)C)c2ccccc12 | 8.32% (inactive) |
| O=C(O)C1CC(O)CN1C(=O)c1ccco1 (stereo unspecified) | 0.06% (inactive) |
| Cc1ccc(S(=O)(=O)/N=C2/NC(=O)/C(=C/c3cc([N+](=O)[O-])ccc3O)S2)cc1 | 1.59% (inactive) |
| O=C(NCCOc1ccccc1Cl)C(=O)Nc1ccccc1 | 0.07% (inactive) |
| COc1ccc(OC)c(/C=C2/Sc3ccccc3C2=O)c1 | 0.05% (inactive) |
| Cc1ccc(-c2noc(-c3c(C)noc3C)n2)cc1 | 2% (inactive) |
| CCCn1c(=O)c(C(=O)NNC(=O)c2ccccc2[N+](=O)[O-])c(O)c2ccccc21 | 5.02% (inactive) |
| CCN1C(=O)/C(=C/C=C2/CCCN2C)OC1=S | 0.08% (inactive) |
| O=C1/C(=C/C=C/c2ccccc2)Oc2c1ccc(O)c2CN1CCN(CCO)CC1 | 46.6% (active) |
| CCSc1nnc(-c2sc3nnc(-c4ccccc4)c(-c4ccccc4)c3c2N)o1 | 0.15% (inactive) |
| CCC(=O)Nc1nc2c(c(=O)[nH]1)CCCC2 | 0.02% (inactive) |
| CCN(CC)c1ccc(C=C2SC(=S)NC2=O)cc1 | 19.1% (active) |
| CN(C)c1ccc(C=C2SC(=S)NC2=O)cc1 | 0.13% (inactive) |
| N=C1c2ccccc2CN1c1ccc(S(=O)(=O)N2CCCCC2)cc1 | 9.61% (inactive) |
| O=C(COc1ccccc1Cl)N1CCN(c2ccccn2)CC1 | 0.24% (inactive) |
